From ChEMBL document CHEMBL3734652, “Pyrrolo[3,4-c]pyridine-1,3(2H)-diones: A Novel Antimycobacterial Class Targeting Mycobacterial Respiration” (J Med Chem, 2015)
In brackets after ≈: the same amount, converted by molar mass.

Assays:
[1] = test system: Mycobacterium tuberculosis; assay: Antimicrobial activity against Mycobacterium tuberculosis deltacydKO/A317T mutant under GAST/Fe medium assessed as growth inhibition after 14 days by alamar blue assay; assay type: functional
In short: (§1)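 Broth microdilution in GAST/Fe medium against fully virulent Mtb H37RvMa or its derived strains (cytochrome bd oxidase deletion ΔcydKO; qcrB Ala317Thr point mutant). Plates were incubated 14 days, growth was read by Alamar Blue, and MIC90 was taken as the potency value.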

[2] = test system: Mycobacterium tuberculosis; assay: Antimicrobial activity against Mycobacterium tuberculosis deltacydKO mutant under GAST/Fe medium assessed as growth inhibition after 14 days by alamar blue assay; assay type: functional; in short: as §1

| SMILES | MIC90 [1] | MIC90 [2] |
| --- | --- | --- |
| Cc1noc(-c2nc(C)c3c(c2N)C(=O)N(Cc2cccc(Cl)c2)C3=O)n1 | >10 µM | <0.019 µM |
| COc1cccc(CN2C(=O)c3c(C)nc(-c4nc(C)no4)c(N)c3C2=O)c1 | >10 µM | 0.039 µM (≈ 0.0148 µg/mL) |
| CCOC(=O)c1nc(C)c2c(c1N)C(=O)N(Cc1ccccc1)C2O (configuration not stated) | >10 µM | 0.019 µM (≈ 0.00649 µg/mL) |
| Cc1noc(-c2nc(C)c3c(c2N)C(=O)N(Cc2cccc(OC(F)(F)F)c2)C3=O)n1 | >10 µM | <0.019 µM |
| CCOC(=O)c1nc(C)c2c(c1N)C(=O)N(Cc1ccccc1)C2=O | >10 µM | 0.019 µM (≈ 0.00645 µg/mL) |
| Cc1nc(C(=O)OC2CC2)c(N)c2c1C(=O)N(Cc1ccccc1)C2=O | >10 µM | 0.039 µM (≈ 0.0137 µg/mL) |
